Measured values as given in ChEMBL document CHEMBL4311966, “Sulfide, sulfoxide and sulfone bridged acyclic nucleoside phosphonates as inhibitors of the Plasmodium falciparum and human 6-oxopurine phosphoribosyltransferases: Synthesis and evaluation” (Eur J Med Chem, 2019).

How the values were obtained:
[1] = Selectivity index, ratio of Ki for human HGPRT to Ki for Plasmodium falciparum HGPRT
[2] = biological target: T1, Hypoxanthine-guanine phosphoribosyltransferase (Homo sapiens, UniProt P00492); assay: Inhibition of human HGPRT using Prib-PP as substrate by Hanes-plot based method
T1 sequence (P00492 whole entry): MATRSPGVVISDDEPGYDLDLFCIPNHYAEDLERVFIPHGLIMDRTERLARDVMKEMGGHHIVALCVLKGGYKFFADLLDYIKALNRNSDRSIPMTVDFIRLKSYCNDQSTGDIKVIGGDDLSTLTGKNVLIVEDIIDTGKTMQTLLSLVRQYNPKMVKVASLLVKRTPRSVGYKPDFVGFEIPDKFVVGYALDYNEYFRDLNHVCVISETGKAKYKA

[3] = Inhibition of Plasmodium falciparum HGPRT using xanthine as substrate by Hanes-plot based method
Outline: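 Ki was determined for PfHGXPRT using xanthine as the substrate, under the conditions used for human HGPRT. The reaction was followed spectrophotometrically at 255 nm, with Δε 4670 M⁻¹ cm⁻¹. Km for xanthine was 189 ± 18 μM.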

Plasmodium falciparum [4] = assay: Antimalarial activity against chloroquine-resistant Plasmodium falciparum W2 in erythrocytes assessed as reduction in 3H-hypoxanthine uptake incubated for 96 hrs and 3H-hypoxanthine added after 48 hrs of compound addition
[5] = Cytotoxicity against human CCRF-CEM cells assessed as cell viability at 10 uM; assay type: cell-based; conditions: read-out: Activity
Outline: (§1)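 Percent viability of human HepG2 (hepatocellular carcinoma) and CCRF-CEM (T-cell leukemia) cells after exposure to a single fixed prodrug concentration of 10 μM, expressed relative to untreated control cells.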

[6] = Cytotoxicity against human HepG2 cells assessed as cell viability at 10 uM; assay type: cell-based; conditions: read-out: Activity; outline: as §1
Plasmodium falciparum [7] = assay: Antimalarial activity against Plasmodium falciparum D6 in erythrocytes assessed as reduction in 3H-hypoxanthine uptake incubated for 96 hrs and 3H-hypoxanthine added after 48 hrs of compound addition

Row | Structure (SMILES) | Ratio Ki [1] | Ki [2] [µM] | Ki [3] [µM] | IC50 (Plasmodium falciparum [4]) [µM] | viability at 10 µM [5] [%] | viability at 10 µM [6] [%] | IC50 (Plasmodium falciparum [7]) [µM]
1 | Nc1nc2c(ncn2CCSCCP(=O)(O)O)c(=O)[nH]1 | 4 | 0.4 | 0.1 |  |  |  | 
2 | O=c1[nH]cnc2c1ncn2CCS(=O)(=O)CCP(=O)(O)O | > 22 | > 90 | 4 |  |  |  | 
3 | CC(C)OC(=O)[C@H](Cc1ccccc1)NP(=O)(CSCCCn1cnc2c(=O)[nH]c(N)nc21)N[C@@H](Cc1ccccc1)C(=O)OC(C)C |  |  |  | 5.2 | 98 | 95 | 4
4 | O=c1[nH]cnc2c1ncn2CCCSCP(=O)(O)O | > 26 | > 80 | 3 |  |  |  | 
5 | CC(C)OC(=O)[C@H](Cc1ccccc1)NP(=O)(CCSCCn1cnc2c(=O)[nH]cnc21)N[C@@H](Cc1ccccc1)C(=O)OC(C)C |  |  |  | 5.4 | 100 | 90 | 4.4
6 | CC(C)OC(=O)[C@H](Cc1ccccc1)NP(=O)(CCSCCn1cnc2c(=O)[nH]c(N)nc21)N[C@@H](Cc1ccccc1)C(=O)OC(C)C |  |  |  | 4.4 | 106 | 83 | 5.4
7 | Nc1nc2c(ncn2CCC[S+]([O-])CP(=O)(O)O)c(=O)[nH]1 (configuration not stated) | 15 | 3 | 0.2 |  |  |  | 
8 | O=c1[nH]cnc2c1ncn2CCCS(=O)(=O)CP(=O)(O)O | 10 | 46 | 4.5 |  |  |  | 
9 | O=c1[nH]cnc2c1ncn2CC[S+]([O-])CCP(=O)(O)O (configuration not stated) | 4 | 4 | 1 |  |  |  | 
10 | Nc1nc2c(ncn2CCCSCP(=O)(O)O)c(=O)[nH]1 | 1.3 | 1.4 | 1.1 |  |  |  | 
11 | O=c1[nH]cnc2c1ncn2CCSCCP(=O)(O)O | 25 | 5 | 0.2 |  |  |  | 
12 | Nc1nc2c(ncn2CC[S+]([O-])CCP(=O)(O)O)c(=O)[nH]1 (configuration not stated) | 0.7 | 0.2 | 0.3 |  |  |  | 
13 | O=c1[nH]cnc2c1ncn2CCC[S+]([O-])CP(=O)(O)O (configuration not stated) | 2.8 | 11 | 4 |  |  |  | 
